# Results as given in ChEMBL document CHEMBL1137737, “Synthesis, antimicrobial and cytotoxic activities of 1,3,4-oxadiazoles, 1,3,4-thiadiazoles and 1,2,4-triazoles” (Eur J Med Chem, 2009).
# Assays:
# Format in all cases: functional
# [1] = test system: Proteus vulgaris; test: Antibacterial activity against Proteus vulgaris NCIM 2027 at 200 ug/disk after 24 hrs by agar disc-diffusion method; conditions: NCIM 2027, 24 h, read-out: DIZ
# Outline: (§1)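 Sterile 6 mm filter-paper discs are soaked in compound solution in DMSO and placed on nutrient agar plates already inoculated with each organism. Plates are incubated at 37 °C. The diameter of the growth-inhibition zone is read after 24 h for bacteria and after 48 h for fungi.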
# [2] = test system: Staphylococcus aureus; test: Antibacterial activity against Staphylococcus aureus NCIM 5021 at 100 ug/disk after 24 hrs by agar disc-diffusion method; conditions: NCIM 5021, 24 h, read-out: DIZ; outline: as §1
# [3] = test system: Klebsiella pneumoniae; test: Antibacterial activity against Klebsiella pneumoniae NCIM 2957 after 24 hrs by microdilution susceptibility method; conditions: NCIM 2957, 24 h
# Outline: (§2)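 This is a microdilution susceptibility test. Organism suspensions are inoculated into wells holding the dilution series, then incubated at 36 °C for 24 h (bacteria) or 48 h (fungi). MIC is the lowest concentration giving no turbidity, i.e. complete inhibition of visible growth.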
# [4] = test system: Staphylococcus aureus; test: Antibacterial activity against Staphylococcus aureus NCIM 5021 after 24 hrs by microdilution susceptibility method; conditions: NCIM 5021, 24 h; outline: as §2
# [5] = test system: Bacillus subtilis; test: Antibacterial activity against Bacillus subtilis NCIM 2063 at 100 ug/disk after 24 hrs by agar disc-diffusion method; conditions: NCIM 2063, 24 h, read-out: DIZ; outline: as §1
# [6] = test system: Klebsiella pneumoniae; test: Antibacterial activity against Klebsiella pneumoniae NCIM 2957 at 200 ug/disk after 24 hrs by agar disc-diffusion method; conditions: NCIM 2957, 24 h, read-out: DIZ; outline: as §1
# [7] = test system: Bacillus subtilis; test: Antibacterial activity against Bacillus subtilis NCIM 2063 after 24 hrs by microdilution susceptibility method; conditions: NCIM 2063, 24 h; outline: as §2
# [8] = test system: Proteus vulgaris; test: Antibacterial activity against Proteus vulgaris NCIM 2027 after 24 hrs by microdilution susceptibility method; conditions: NCIM 2027, 24 h; outline: as §2
# [9] = test system: Staphylococcus aureus; test: Antibacterial activity against Staphylococcus aureus NCIM 5021 at 200 ug/disk after 24 hrs by agar disc-diffusion method; conditions: NCIM 5021, 24 h, read-out: DIZ; outline: as §1
# [10] = test system: Klebsiella pneumoniae; test: Antibacterial activity against Klebsiella pneumoniae NCIM 2957 at 100 ug/disk after 24 hrs by agar disc-diffusion method; conditions: NCIM 2957, 24 h, read-out: DIZ; outline: as §1
# [11] = test system: Bacillus subtilis; test: Antibacterial activity against Bacillus subtilis NCIM 2063 at 200 ug/disk after 24 hrs by agar disc-diffusion method; conditions: NCIM 2063, 24 h, read-out: DIZ; outline: as §1
# [12] = test system: Proteus vulgaris; test: Antibacterial activity against Proteus vulgaris NCIM 2027 at 100 ug/disk after 24 hrs by agar disc-diffusion method; conditions: NCIM 2027, 24 h, read-out: DIZ; outline: as §1
# [13] = test system: Curvularia lunata; test: Antifungal activity against Curvularia lunata NCIM 716 at 100 ug/disk after 48 hrs by agar disc-diffusion method; conditions: NCIM 716, 48 h, read-out: DIZ; outline: as §1
# [14] = test system: Aspergillus niger; test: Antifungal activity against Aspergillus niger NCIM 596 at 200 ug/disk after 48 hrs by agar disc-diffusion method; conditions: NCIM 596, 48 h, read-out: DIZ; outline: as §1
# [15] = test system: Curvularia lunata; test: Antifungal activity against Curvularia lunata NCIM 716 at 200 ug/disk after 48 hrs by agar disc-diffusion method; conditions: NCIM 716, 48 h, read-out: DIZ; outline: as §1
# [16] = test system: Fusarium solani; test: Antifungal activity against Fusarium solani NCIM 1330 after 48 hrs by microdilution susceptibility method; conditions: NCIM 1330, 48 h; outline: as §2
# [17] = test system: Aspergillus niger; test: Antifungal activity against Aspergillus niger NCIM 596 after 48 hrs by microdilution susceptibility method; conditions: NCIM 596, 48 h; outline: as §2
# [18] = test system: Fusarium solani; test: Antifungal activity against Fusarium solani NCIM 1330 at 100 ug/disk after 48 hrs by agar disc-diffusion method; conditions: NCIM 1330, 48 h, read-out: DIZ; outline: as §1
# [19] = test system: Curvularia lunata; test: Antifungal activity against Curvularia lunata NCIM 716 after 48 hrs by microdilution susceptibility method; conditions: NCIM 716, 48 h; outline: as §2
# [20] = test system: Aspergillus niger; test: Antifungal activity against Aspergillus niger NCIM 596 at 100 ug/disk after 48 hrs by agar disc-diffusion method; conditions: NCIM 596, 48 h, read-out: DIZ; outline: as §1
# [21] = test system: Fusarium solani; test: Antifungal activity against Fusarium solani NCIM 1330 at 200 ug/disk after 48 hrs by agar disc-diffusion method; conditions: NCIM 1330, 48 h, read-out: DIZ; outline: as §1
SMILES,zone of inhibition at 200 µg/disc [1],zone of inhibition at 100 µg/disc [2],MIC [3],MIC [4],zone of inhibition at 100 µg/disc [5],zone of inhibition at 200 µg/disc [6],MIC [7],zone of inhibition at 200 µg/disc [9],zone of inhibition at 100 µg/disc [10],zone of inhibition at 200 µg/disc [11],zone of inhibition at 100 µg/disc [12],zone of inhibition at 100 µg/disc [13],zone of inhibition at 200 µg/disc [14],zone of inhibition at 200 µg/disc [15],MIC [16],MIC [17],zone of inhibition at 100 µg/disc [18],MIC [19],zone of inhibition at 100 µg/disc [20],zone of inhibition at 200 µg/disc [21],further results
O=C(N[C@H](CO)[C@H](O)c1ccc([N+](=O)[O-])cc1)C(Cl)Cl [CHLORAMPHENICOL],45 mm,35 mm,6.25 µg/mL,6.25 µg/mL,38 mm,42 mm,6.25 µg/mL,41 mm,37 mm,44 mm,42 mm,,,,,,,,,,MIC [8]: 12.5 µg/mL
Nn1c(CS(=O)(=O)c2ccc(Cl)cc2)nnc1-c1ccccc1Cl,20 mm,19 mm,400 µg/mL,400 µg/mL,16 mm,20 mm,400 µg/mL,23 mm,18 mm,18 mm,19 mm,23 mm,24 mm,25 mm,200 µg/mL,400 µg/mL,24 mm,200 µg/mL,20 mm,27 mm,MIC [8]: 400 µg/mL
O=S(=O)(Cc1ccccc1)Cc1nnc(-c2ccccc2Cl)s1,22 mm,26 mm,200 µg/mL,100 µg/mL,25 mm,23 mm,200 µg/mL,29 mm,19 mm,28 mm,18 mm,19 mm,19 mm,21 mm,200 µg/mL,200 µg/mL,20 mm,200 µg/mL,16 mm,23 mm,MIC [8]: 200 µg/mL
CC(=O)N1CCN(c2ccc(OCC3COC(Cn4ccnc4)(c4ccc(Cl)cc4Cl)O3)cc2)CC1 (stereo not drawn) [KETOCONAZOLE],,,,,,,,,,,,41 mm,39 mm,44 mm,12.5 µg/mL,6.25 µg/mL,38 mm,6.25 µg/mL,36 mm,42 mm,
O=S(=O)(Cc1nnc(-c2ccccc2)s1)c1ccc(Cl)cc1,19 mm,20 mm,,400 µg/mL,18 mm,17 mm,400 µg/mL,23 mm,15 mm,23 mm,16 mm,19 mm,19 mm,21 mm,400 µg/mL,400 µg/mL,18 mm,400 µg/mL,16 mm,21 mm,
O=S(=O)(Cc1nnc(-c2ccccc2Cl)s1)c1ccc(Cl)cc1,21 mm,21 mm,400 µg/mL,200 µg/mL,19 mm,19 mm,200 µg/mL,23 mm,16 mm,23 mm,19 mm,19 mm,21 mm,22 mm,200 µg/mL,200 µg/mL,20 mm,200 µg/mL,17 mm,24 mm,MIC [8]: 400 µg/mL
